Data set [1] concerns Plasmodium falciparum. Briefly: Antimalarial activity against Plasmodium falciparum 3D7 assessed as parasite regrowth measured after 3 days of compound withdrawal at 2.5 nM by standard growth inhibition assay. The data set is classed as functional, organism-based. The essentials:
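Synchronized 3D7 cultures were exposed to 2.5 nM drug, continuously or over a limited interval, and then the drug was removed. Parasitemia was measured by FACS of Sybr green-stained cells every 12 h for 4 days. Growth inhibition was calculated against 0.1% Me2SO-treated controls. Representative of three experiments.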

The subject of data set [2] is Plasmodium berghei. Briefly: Antimalarial activity against Plasmodium berghei infected in mouse assessed as decrease in decline in hematocrit rate at 0.5 mg/kg, […] as splited dose compound with drawn on day 4 measured on day 8. It counts as functional, organism-based. Set-up: dose 0.5 mg/kg. In outline:
(§1)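 ICR mice (five per group) infected intraperitoneally with 10^6 P. berghei NK56 parasites from a donor mouse, then dosed intraperitoneally with 0, 0.05, 0.5, 5 or 50 mg/kg/day split into two doses for 4 days. Parasitemia was read from Giemsa-stained tail-blood thin smears on day 4 (1,500 cells, two microscopists), with Sybr green confirming negative slides. Parasitemia and hematocrit were taken every 4 days over 6 weeks.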

For data set [3], the system named is Plasmodium berghei. The data set is described as follows: Antimalarial activity against Plasmodium berghei infected in mouse assessed as decrease in decline in hematocrit rate at 50 mg/kg, […] as splited dose compound with drawn on day 4 measured after 6 weeks. It counts as functional, organism-based. Details: dose 50 mg/kg. In outline: as §1
The subject of data set [4] is Plasmodium berghei. Briefly: Antimalarial activity against Plasmodium berghei infected in mouse assessed as decrease in parasites in blood at 0.05 mg/kg, ip administered as splited dose measured on day 4.
In data set [5] the test system is Plasmodium berghei. The data set is described as follows: Antimalarial activity against Plasmodium berghei infected in mouse assessed as decrease in parasites in blood at 5 mg/kg, ip administered as splited dose measured on day 4 relative to control.
The test system of data set [6] is Plasmodium berghei. The data set is described as follows: Antimalarial activity against Plasmodium berghei infected in mouse assessed as decrease in parasites in blood at 0.5 mg/kg, ip administered as splited dose measured on day 4 relative to control.
Data set [7] deals with Plasmodium berghei. The data set is described as follows: Antimalarial activity against Plasmodium berghei infected in mouse assessed as decrease in parasites in blood at 5 mg/kg, ip administered as splited dose compound with drawn on day 4 measured on day 20.
In data set [8] the test system is Plasmodium berghei. The data set is described as follows: Antimalarial activity against Plasmodium berghei infected in mouse assessed as decrease in parasites in blood at 0.5 mg/kg, ip administered as splited dose compound with drawn on day 4 measured on day 8.
For data set [9], the system named is Plasmodium berghei. The data set is described as follows: Antimalarial activity against Plasmodium berghei infected in mouse assessed as decrease in parasites in blood at 50 mg/kg, ip administered as splited dose compound with drawn on day 4 measured after 6 weeks.
Data set [10] relates to Plasmodium falciparum. Briefly: Inhibition of HDAC in Plasmodium falciparum 3D7 by fluorescent activity assay. It counts as organism-based.
A further data set addresses Histone deacetylase. Briefly: Inhibition of human HDAC in HeLa cells by fluorescent activity assay. It counts as cell-based.
Data set [11] concerns Plasmodium falciparum. Briefly: Antimalarial activity against Plasmodium falciparum 7G8 assessed as parasite growth inhibition after 48 hrs by standard growth inhibition assay. The data set is classed as functional, organism-based.
The subject of data set [12] is Plasmodium falciparum. The data set is described as follows: Antimalarial activity against Plasmodium falciparum Dd2 assessed as parasite growth inhibition after 48 hrs by standard growth inhibition assay. The data set is classed as functional, organism-based. The conditions noted are these: Plasmodium falciparum, Dd2, 48 h.
Data set [13] deals with Plasmodium falciparum. Briefly: Antimalarial activity against Plasmodium falciparum FCR3 assessed as parasite growth inhibition after 48 hrs by standard growth inhibition assay. The conditions noted are these: Plasmodium falciparum, FCR-3/Gambia, 48 h. It counts as functional, FCR-3/Gambia.
The subject of data set [14] is Plasmodium falciparum. The data set is described as follows: Antimalarial activity against chloroquine-sensitive Plasmodium falciparum 3D7 assessed as parasite growth inhibition after 48 hrs by standard growth inhibition assay. The data set is classed as functional, organism-based. The conditions noted are these: Plasmodium falciparum, 3D7, 48 h.
Data set [15] has as its system Plasmodium falciparum. The data set is described as follows: Antimalarial activity against Plasmodium falciparum HB3 assessed as parasite growth inhibition after 48 hrs by standard growth inhibition assay. The data set is classed as functional, organism-based. The settings on record: Plasmodium falciparum, HB3, 48 h.
Data set [16] relates to Plasmodium falciparum. Briefly: Antimalarial activity against sPlasmodium falciparum VS/1 assessed as parasite growth inhibition after 48 hrs by standard growth inhibition assay. The data set is classed as functional.
Data set [17] relates to Plasmodium falciparum. The data set is described as follows: Antimalarial activity against chloroquine-resistant Plasmodium falciparum FCB1 assessed as parasite growth inhibition after 48 hrs by standard growth inhibition assay. The data set is classed as functional, organism-based, FcB1/Columbia. The conditions noted are these: Plasmodium falciparum, FcB1/Columbia, 48 h. In outline: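 Ring-stage cultures of P. falciparum (3D7, FCB1) in RBCs, 2% hematocrit, at 1% parasitemia, incubated 48 h at 37°C in 90% N2/5% O2/5% CO2 with compound; 0.1% Me2SO control, uninfected-RBC background. Parasitemia counted by FACS on 100,000 Sybr green-stained cells; accepted only if controls grew ≥3-fold. Growth inhibition from background-corrected ratio to control. Triplicate, repeated at least twice.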

Data set [18] relates to Plasmodium falciparum. Briefly: Antimalarial activity against Plasmodium falciparum 3D7 trophozoites assessed as parasite growth inhibition at […] nM measured at end of the experiment by standard growth inhibition assay. It counts as functional.
Data set [19] has as its system Plasmodium falciparum. Briefly: Antimalarial activity against Plasmodium falciparum 3D7 schizonts assessed as parasite growth inhibition at […] nM measured at end of the experiment by standard growth inhibition assay. The data set is classed as functional.
The test system of data set [20] is Plasmodium falciparum. The data set is described as follows: Antimalarial activity against Plasmodium falciparum 3D7 rings assessed as parasite growth inhibition at […] nM measured at end of the experiment by standard growth inhibition assay. It counts as functional.
Data set [21] relates to Mus musculus. Briefly: Toxicity in ICR mouse assessed as death after 5 days at 0.5 to 100 mg/kg, iv once daily. The settings on record: in vivo, 120 h. The data set is classed as organism-based. Details: dose 0.5-100 mg/kg, route intravenous.
The subject of data set [22] is Mus musculus. The data set is described as follows: Toxicity in ICR mouse assessed as death after 14 days at 5 to 100 mg/kg, iv once daily. It counts as organism-based. Details: dose 5-100 mg/kg, route intravenous. The settings on record: in vivo, 336 h.
The test system of data set [23] is Mus musculus. Briefly: Toxicity in ICR mouse assessed as clinical signs of distress after 5 days at 0.5 to 100 mg/kg, iv once daily. The conditions noted are these: in vivo, 120 h. It counts as organism-based. Details: dose 0.5-100 mg/kg, route intravenous.
The subject of data set [24] is Mus musculus. The data set is described as follows: Toxicity in ICR mouse assessed as clinical signs of distress after 14 days at 5 to 100 mg/kg, iv once daily. The data set is classed as organism-based. Details: dose 5-100 mg/kg, route intravenous. The settings on record: in vivo, 336 h.
Data set [25] has as its system Mus musculus. The data set is described as follows: Toxicity in ICR mouse assessed as mild increase in erythroid mass after 5 days at 0.5 to 50 mg/kg, iv once daily. It counts as organism-based, Erythrocyte. Details: dose 0.5-50 mg/kg, route intravenous. The conditions noted are these: in vivo, 120 h.
The subject of data set [26] is Mus musculus. Briefly: Toxicity in ICR mouse assessed as mild increase in erythroid mass after 14 days at 5 to 50 mg/kg, iv once daily. The data set is classed as organism-based, Erythrocyte. Details: dose 5-50 mg/kg, route intravenous. The settings on record: in vivo, 336 h.
The test system of data set [27] is Mus musculus. Briefly: Toxicity in ICR mouse assessed as moderate increase in erythroid mass after 5 days at 0.5 to 100 mg/kg, iv once daily. It counts as organism-based, Erythrocyte. Details: dose 0.5-100 mg/kg, route intravenous. The settings on record: in vivo, 120 h.
Data set [28] relates to Mus musculus. Briefly: Toxicity in ICR mouse assessed as moderate increase in erythroid mass after 14 days at 5 to 50 mg/kg, iv once daily. The settings on record: in vivo, 336 h. It counts as organism-based, Erythrocyte. Set-up: dose 5-50 mg/kg, route intravenous.
Data set [29] has as its system Mus musculus. The data set is described as follows: Toxicity in ICR mouse assessed as severe increase in erythroid mass after 5 days at 0.5 to 100 mg/kg, iv once daily. Details: dose 0.5-100 mg/kg, route intravenous. It counts as organism-based, Erythrocyte. The conditions noted are these: in vivo, 120 h.
Data set [30] concerns Mus musculus. Briefly: Toxicity in ICR mouse assessed as severe increase in erythroid mass after 14 days at 5 to 100 mg/kg, iv once daily. It counts as organism-based, Erythrocyte. Details: dose 5-100 mg/kg, route intravenous. The conditions noted are these: in vivo, 336 h.
Data set [31] concerns Plasmodium berghei. Briefly: Antimalarial activity against Plasmodium berghei infected in iv dosed mouse assessed as decrease in parasites in blood. The settings on record: in the assay text read “ip dosed” for “iv dosed”. The data set is classed as functional, organism-based. The essentials:
as §1

For data set [32], the system named is Plasmodium berghei. The data set is described as follows: Antimalarial activity against Plasmodium berghei infected in mouse assessed as mouse survival days at 0.5 mg/kg, […] as splited dose measured on day 4 relative to control. The data set is classed as functional. The essentials: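 P. berghei NK56 blood from donor ICR mice (≥10% parasitemia), diluted in PBS; 10^6 parasites given ip to groups of five ICR mice. Treatment started simultaneously: ip, 0, 0.05, 0.5, 5 or 50 mg/kg/day in two daily doses for 4 days. Mice monitored up to 6 weeks or until death; survival counted from treatment start; paired Student t test.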

Data set [33] has as its system Plasmodium falciparum. Briefly: Antimalarial activity against Plasmodium falciparum 3D7 rings assessed as parasite growth inhibition at […] nM after 14 hrs by standard growth inhibition assay. The settings on record: 3D7, 14 h.
The test system of data set [34] is Plasmodium falciparum. Briefly: Antimalarial activity against Plasmodium falciparum 3D7 schizonts assessed as parasite growth inhibition at […] nM after 14 hrs by standard growth inhibition assay. The conditions noted are these: 3D7, 14 h.
Data set [35] relates to Plasmodium falciparum. The data set is described as follows: Antimalarial activity against Plasmodium falciparum 3D7 trophozoites assessed as parasite growth inhibition at […] nM after 14 hrs by standard growth inhibition assay. The settings on record: 3D7, 14 h.
[36] abbreviates: Plasmodium falciparum, 7G8, 48 h.
[37] abbreviates: Plasmodium falciparum, VS/1, 48 h.

Each structure is given as a SMILES string. The source made the active and inactive calls. The rule behind the calls is not given here.

As for `Nc1cccc(-c2csc(NC(=O)CCCCCCC(=O)NO)n2)c1` [listing 1 of 2 here], the result in the data set with Plasmodium falciparum [1], with Plasmodium berghei [2], with Plasmodium berghei [3], in the data set with Plasmodium berghei [5], in the data set on Plasmodium berghei [6] and with Plasmodium berghei [9] was Active. Further, the result in the data set on Plasmodium berghei [4], in the data set with Plasmodium berghei [7] and in the data set on Plasmodium berghei [8] was inactive.

Turning to `O=C(CCCCCC(=O)Nc1cccc2cccnc12)NS`, the IC50 in the data set with Plasmodium falciparum [10] (Plasmodium falciparum, 3D7) came to 4.55 µM; on Histone deacetylase it was 0.044 µM; with Plasmodium falciparum [11] (setting [36]), 5.55 µM; in the data set with Plasmodium falciparum [12] it was 7.55 µM; with Plasmodium falciparum [13], 6.75 µM; in the data set on Plasmodium falciparum [14] it was 9.75 µM. For the same compound, the IC50 with Plasmodium falciparum [15] was 8.99 µM; in the data set on Plasmodium falciparum [16] (setting [37]), 9.91 µM; in the data set with Plasmodium falciparum [17] it was 6.78 µM.

Broadly, the inhibition is the share of the control response that was lost under treatment. Take `Nc1cccc(-c2csc(NC(=O)CCCCCCC(=O)NO)n2)c1` [listing 2 of 2 here]: the IC50 in the data set with Plasmodium falciparum [10] came to 0.00023 µM; against Histone deacetylase, 0.0039 µM; in the data set on Plasmodium falciparum [11], 0.0004 µM; with Plasmodium falciparum [16], 0.001 µM; in the data set on Plasmodium berghei [31], 0.5 mg/kg/day. The inhibition at 0.00125 µM was 25% in the data set with Plasmodium falciparum [18]; 20% in the data set on Plasmodium falciparum [19]; less than 5% in the data set with Plasmodium falciparum [20]; 15% in the data set on Plasmodium falciparum [33]; 25% with Plasmodium falciparum [34]; 35% in the data set with Plasmodium falciparum [35]. In addition, the Activity result with Mus musculus [21], in the data set on Mus musculus [22], with Mus musculus [23], in the data set on Mus musculus [24], in the data set on Mus musculus [25] and in the data set with Mus musculus [26] was “Non-toxic” throughout. The Activity entry in the data set on Mus musculus [27], in the data set on Mus musculus [28], in the data set with Mus musculus [29] and in the data set with Mus musculus [30] was “Non-toxic” throughout. Further, the Survival in the data set with Plasmodium berghei [32] was 23.6 days.

On to `O=C(CCCCCCC(=O)NC12CC3CC(CC(C3)C1)C2)NO`, for which the IC50 in the data set on Plasmodium falciparum [10] (Plasmodium falciparum, 3D7) is 0.658 µM; against Histone deacetylase, 0.42 µM; in the data set on Plasmodium falciparum [11] (setting [36]), 10 µM; with Plasmodium falciparum [13] it was 9.58 µM; with Plasmodium falciparum [14], 11 µM; in the data set on Plasmodium falciparum [15], 9.55 µM. Moreover, the IC50 worked out at 8.12 µM in the data set with Plasmodium falciparum [16] (setting [37]) and 6.55 µM with Plasmodium falciparum [17].

(Values after ChEMBL document CHEMBL1629675, “Novel inhibitor of Plasmodium histone deacetylase that cures P. berghei-infected mice” (Antimicrob Agents Chemother, 2009).)
